Measurements pooled from the literature.
Observed: metabolic stability

O=C1CCC(N2Cc3cc(Nc4noc5cc(F)ccc45)ccc3C2=O)C(=O)N1 (centres unmarked)
half-life (CD-1 mouse, hepatocytes): > 216 min

O=C(c1ccc(F)cc1)C1CCN(CCn2c(=O)[nH]c3ccccc3c2=O)CC1
half-life (mouse, liver microsomes): 22.8 min

O=c1ccc2ccc(O)cc2o1
half-life (mouse, liver microsomes): 2 min

CCOc1ccc2ccc(=O)oc2c1
half-life (male CD-1 mouse, hepatocytes; 1 µM): < 15 min

CC1(CN)CCN(c2cnc3c(Sc4ccncc4Cl)n[nH]c3n2)CC1
half-life (mouse, liver microsomes): 630 min

O=c1ccc2cc(O)ccc2o1
half-life (mouse, liver microsomes; 20 µM): 8.22 min

O=C(O)Cc1ccccc1Nc1c(Cl)cccc1Cl
half-life (mouse, liver microsomes): 60.8 min

CC(C)Oc1ccc(S(=O)(=O)c2ccc(Oc3cc(OCC(N)=O)c(C(=O)C(Cl)Cl)cc3[N+](=O)[O-])cc2)cc1
half-life (mouse, liver microsomes; 20 µM): 7.2 min
